System: HEK-293T
Assay: Multiplex assay against HEK293T;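 on Population Tubulin-Different-Phenotype (%): share of the cells with healthy nuclei that show this phenotype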
Format: toxicity, cell-based
Settings: human
In short: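 Four dyes were applied at seeding to live cells: Hoechst33342, BioTracker Green Microtubule Cytoskeleton Dye, MitoTracker Red and Annexin V Alexa Fluor 680. Imaging after compound addition used a CQ1 microscope at 37°C and 5% CO2. CellPathfinder machine-learning gating then sorted cells into Hoechst high-intensity objects or normal cells, normal cells into healthy, pyknosed or fragmented nuclei, and pyknosed cells into mitotic or apoptotic, with tubulin, mitochondrial-mass and membrane-permeability phenotypes given as per cents of healthy-nucleus cells.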

[1] = 12 h, 1 µM, compound concentration 1 uM, replicate 1
[2] = 12 h, 1 µM, compound concentration 1 uM, replicate 2
[3] = 12 h, 10 µM, compound concentration 10 uM, replicate 1
[4] = 12 h, 10 µM, compound concentration 10 uM, replicate 2
[5] = 24 h, 1 µM, compound concentration 1 uM, replicate 1
[6] = 24 h, 1 µM, compound concentration 1 uM, replicate 2
[7] = 24 h, 10 µM, compound concentration 10 uM, replicate 1
[8] = 24 h, 10 µM, compound concentration 10 uM, replicate 2
[9] = 48 h, 1 µM, compound concentration 1 uM, replicate 1
[10] = 48 h, 1 µM, compound concentration 1 uM, replicate 2
[11] = 48 h, 10 µM, compound concentration 10 uM, replicate 1
[12] = 48 h, 10 µM, compound concentration 10 uM, replicate 2

## COc1cc2c(NC3CCN(C(C)C)CC3)nc(N3CCC(F)(F)CC3)nc2cc1OCCCN1CCCC1
[1]
  Population Apoptotic (%): 67%
  Population Fragmented Nuclei (%): 16%
  Population Healthy Nuclei (%): 32%
  Population Hoechst High Intensity Objects (%): 19%
  Population Membrane Permeable-Phenotype (%): 0%
  Population Mitochondria Different-Phenotype (%): 96%
  Population Mitotic Cells (%): 32%
  Population Normal (%): 80%
  Population Pyknosed Nuclei (%): 50%
  Population Tubulin-Different-Phenotype (%): 76%
  Total Cell Count: 324
[2]
  Population Apoptotic (%): 37%
  Population Fragmented Nuclei (%): 8%
  Population Healthy Nuclei (%): 40%
  Population Hoechst High Intensity Objects (%): 6%
  Population Membrane Permeable-Phenotype (%): 4%
  Population Mitochondria Different-Phenotype (%): 56%
  Population Mitotic Cells (%): 62%
  Population Normal (%): 93%
  Population Pyknosed Nuclei (%): 51%
  Population Tubulin-Different-Phenotype (%): 48%
  Total Cell Count: 235
[3]
  Population Apoptotic (%): 90%
  Population Fragmented Nuclei (%): 8%
  Population Healthy Nuclei (%): 26%
  Population Hoechst High Intensity Objects (%): 18%
  Population Membrane Permeable-Phenotype (%): 0%
  Population Mitochondria Different-Phenotype (%): 100%
  Population Mitotic Cells (%): 9%
  Population Normal (%): 81%
  Population Pyknosed Nuclei (%): 64%
  Population Tubulin-Different-Phenotype (%): 98%
  Total Cell Count: 298
[4]
  Population Apoptotic (%): 92%
  Population Fragmented Nuclei (%): 7%
  Population Healthy Nuclei (%): 24%
  Population Hoechst High Intensity Objects (%): 6%
  Population Mitochondria Different-Phenotype (%): 98%
  Population Mitotic Cells (%): 7%
  Population Normal (%): 93%
  Population Pyknosed Nuclei (%): 68%
  Population Tubulin-Different-Phenotype (%): 96%
  Total Cell Count: 245
[5]
  Population Apoptotic (%): 61%
  Population Fragmented Nuclei (%): 16%
  Population Healthy Nuclei (%): 42%
  Population Hoechst High Intensity Objects (%): 24%
  Population Membrane Permeable-Phenotype (%): 1%
  Population Mitochondria Different-Phenotype (%): 77%
  Population Mitotic Cells (%): 38%
  Population Normal (%): 75%
  Population Pyknosed Nuclei (%): 41%
  Population Tubulin-Different-Phenotype (%): 51%
  Total Cell Count: 348
[6]
  Population Apoptotic (%): 39%
  Population Fragmented Nuclei (%): 6%
  Population Healthy Nuclei (%): 60%
  Population Hoechst High Intensity Objects (%): 12%
  Population Membrane Permeable-Phenotype (%): 4%
  Population Mitochondria Different-Phenotype (%): 45%
  Population Mitotic Cells (%): 60%
  Population Normal (%): 87%
  Population Pyknosed Nuclei (%): 33%
  Population Tubulin-Different-Phenotype (%): 45%
  Total Cell Count: 272
[7]
  Population Apoptotic (%): 85%
  Population Fragmented Nuclei (%): 11%
  Population Healthy Nuclei (%): 23%
  Population Hoechst High Intensity Objects (%): 24%
  Population Membrane Permeable-Phenotype (%): 0%
  Population Mitochondria Different-Phenotype (%): 100%
  Population Mitotic Cells (%): 14%
  Population Normal (%): 75%
  Population Pyknosed Nuclei (%): 65%
  Population Tubulin-Different-Phenotype (%): 91%
  Total Cell Count: 324
[8]
  Population Apoptotic (%): 95%
  Population Fragmented Nuclei (%): 7%
  Population Healthy Nuclei (%): 25%
  Population Hoechst High Intensity Objects (%): 14%
  Population Membrane Permeable-Phenotype (%): 1%
  Population Mitochondria Different-Phenotype (%): 92%
  Population Mitotic Cells (%): 4%
  Population Normal (%): 85%
  Population Pyknosed Nuclei (%): 67%
  Population Tubulin-Different-Phenotype (%): 86%
  Total Cell Count: 244
[9]
  Population Apoptotic (%): 55%
  Population Fragmented Nuclei (%): 19%
  Population Healthy Nuclei (%): 41%
  Population Hoechst High Intensity Objects (%): 25%
  Population Membrane Permeable-Phenotype (%): 4%
  Population Mitochondria Different-Phenotype (%): 38%
  Population Mitotic Cells (%): 44%
  Population Normal (%): 75%
  Population Pyknosed Nuclei (%): 38%
  Population Tubulin-Different-Phenotype (%): 38%
  Total Cell Count: 368
[10]
  Population Apoptotic (%): 17%
  Population Fragmented Nuclei (%): 8%
  Population Healthy Nuclei (%): 78%
  Population Hoechst High Intensity Objects (%): 12%
  Population Membrane Permeable-Phenotype (%): 7%
  Population Mitochondria Different-Phenotype (%): 9%
  Population Mitotic Cells (%): 82%
  Population Normal (%): 87%
  Population Pyknosed Nuclei (%): 12%
  Population Tubulin-Different-Phenotype (%): 33%
  Total Cell Count: 508
[11]
  Population Apoptotic (%): 89%
  Population Fragmented Nuclei (%): 18%
  Population Healthy Nuclei (%): 10%
  Population Hoechst High Intensity Objects (%): 26%
  Population Membrane Permeable-Phenotype (%): 3%
  Population Mitochondria Different-Phenotype (%): 96%
  Population Mitotic Cells (%): 10%
  Population Normal (%): 73%
  Population Pyknosed Nuclei (%): 70%
  Population Tubulin-Different-Phenotype (%): 82%
  Total Cell Count: 347
[12]
  Population Apoptotic (%): 94%
  Population Fragmented Nuclei (%): 8%
  Population Healthy Nuclei (%): 38%
  Population Hoechst High Intensity Objects (%): 21%
  Population Membrane Permeable-Phenotype (%): 5%
  Population Mitochondria Different-Phenotype (%): 97%
  Population Mitotic Cells (%): 5%
  Population Normal (%): 78%
  Population Pyknosed Nuclei (%): 53%
  Population Tubulin-Different-Phenotype (%): 84%
  Total Cell Count: 232

Source: ChEMBL document CHEMBL4689842, “EUbOPEN Chemogenomics Library wave 1” (2021)
